The source made the active and inactive calls. The rule behind the calls is not given here.
Tests used:
Tubulin (Homo sapiens) [1] = target: T1, Tubulin (Homo sapiens) (UniProt P68371+Q9H4B7+P0DPH7+P68366+Q13509+Q71U36+P04350+Q3ZCM7+P07437+P68363+Q9BQE3+Q6PEY2+Q13885+Q9BVA1+Q9BUF5); test: Binding affinity to tubulin (unknown origin) assessed as fluorescence peak around 460 nm by UV/vis absorption spectroscopy; format: protein-complex assay
OE33 = test: Cytotoxicity against human OE33 cells assessed as inhibition of cell growth measured after 72 hrs by MTT assay; format: functional, cell-based; settings: OE33, 72 h
Procedure, shortened: (§1)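 Oesophageal adenocarcinoma lines were exposed to at least 8 increasing concentrations for 72 h. Viability was measured by MTT. IC50 is the mean ± SD of at least three independent experiments.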

A2780 = test: Cytotoxicity against human A2780AD cells assessed as inhibition of cell growth measured after 48 hrs by MTT assay; format: functional, cell-based; settings: A2780, 48 h
Procedure, shortened: (§2)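 MTT assay. Cells were exposed for 48 h to increasing concentrations of compound. Ovarian A2780 was paired with its P-gp-overexpressing A2780AD counterpart, and HeLa with HeLa β3, which overexpresses the tubulin β3 isotype. IC50 is the mean ± SD of three independent experiments.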

SCC-4 = test: Induction of apoptosis in human SCC-4 cells assessed as increase in apoptotic cells at 0.5 uM after 48 hrs by Annexin V-FITC/PI staining based flow cytometry method; format: functional, cell-based
Procedure, shortened: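 SCC4 cells were treated at 0.5 or 2 μM for 48 h, then stained with Annexin V/PI and analysed by flow cytometry. Data are mean ± SEM of three independent experiments, with an unpaired one-tailed t-test versus vehicle.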

HeLa [2] = test: Cytotoxicity against human HeLa cells overexpressing tubulin beta3 assessed as inhibition of cell growth measured after 48 hrs by MTT assay; format: functional, cell-based; procedure, shortened: as §2
HL-60 [3] = test: Induction of autophagy in human HL-60 cells assessed as increase in p62 protein level at 10 uM […] by Immunoblotting analysis; format: functional, cell-based
HL-60 [4] = test: Induction of autophagy in human HL-60 cells assessed as increase in LC3-II protein level at 10 uM measured up to 1 hr by Immunoblotting analysis; format: functional, cell-based
[5] = target: Mitogen-activated protein kinase; ERK1/ERK2 (Homo sapiens) (UniProt P27361+P28482); test: Inhibition of ERK1/2 phosphorylation in human HL-60 cells at 10 uM measured after 2 hrs by Immunoblotting analysis; format: cell-based
Sequence of Mitogen-activated protein kinase; ERK1/ERK2 (Homo sapiens) (P27361 whole entry, looked up): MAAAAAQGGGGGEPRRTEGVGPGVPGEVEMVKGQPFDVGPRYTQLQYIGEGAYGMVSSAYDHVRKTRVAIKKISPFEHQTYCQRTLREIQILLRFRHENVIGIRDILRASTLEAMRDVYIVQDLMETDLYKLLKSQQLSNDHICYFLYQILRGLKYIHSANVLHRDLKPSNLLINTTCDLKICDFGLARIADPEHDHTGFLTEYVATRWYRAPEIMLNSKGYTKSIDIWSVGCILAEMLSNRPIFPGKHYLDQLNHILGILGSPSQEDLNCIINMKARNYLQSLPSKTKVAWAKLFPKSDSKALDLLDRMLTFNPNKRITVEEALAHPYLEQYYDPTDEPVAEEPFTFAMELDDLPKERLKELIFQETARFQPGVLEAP
Sequence of Mitogen-activated protein kinase; ERK1/ERK2 (Homo sapiens) (P28482 whole entry, looked up): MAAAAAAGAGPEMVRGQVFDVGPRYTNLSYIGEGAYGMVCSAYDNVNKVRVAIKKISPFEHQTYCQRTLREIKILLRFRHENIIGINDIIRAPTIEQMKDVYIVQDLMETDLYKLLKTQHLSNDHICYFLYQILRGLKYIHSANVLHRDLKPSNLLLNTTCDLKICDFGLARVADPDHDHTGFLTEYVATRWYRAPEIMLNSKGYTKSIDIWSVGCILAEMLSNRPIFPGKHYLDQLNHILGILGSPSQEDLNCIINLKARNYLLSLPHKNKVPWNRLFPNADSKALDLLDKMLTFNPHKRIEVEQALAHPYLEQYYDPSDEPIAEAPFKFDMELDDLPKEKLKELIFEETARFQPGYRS
Procedure, shortened: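 HL-60 cells were treated at 10 μM or with DMSO vehicle for 2 h. Phospho-NF-κB and phospho-Erk1/2 were immunoblotted and quantified by densitometry relative to β-tubulin. Data are mean ± SD (n = 2), analysed by one-way ANOVA.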

TR146 = test: Induction of apoptosis in human TR146 cells assessed as increase in apoptotic cells at 0.5 uM after 48 hrs by Annexin V-FITC/PI staining based flow cytometry method; format: functional, cell-based
Procedure, shortened: (§3)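 Ca9.22 or TR146 cells were seeded at 30×10^4 cells/mL and treated with 500 nM compound or 1% EtOH (v/v) vehicle for 48 h. Annexin V/PI staining was read by flow cytometry, gating 10,000 cells on vehicle-treated cells. Data are mean ± SEM (n = 3).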

Emu-TCL1 = test: Induction of apoptosis in mouse Emu-TCL1 cells model of CLL assessed as mitochondrial membrane depolarization at 10 uM after 48 hrs by TMRM dye based flow cytometric analysis; format: functional, cell-based
Procedure, shortened: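 Splenocytes from Eμ-TCL1 leukaemic mice were treated with 10 μM or DMSO vehicle for 48 h, then TMRM-loaded. Flow cytometry gave the percentage of TMRM-low cells as mean ± SD (n = 3).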

Ca9-22 = test: Induction of apoptosis in human Ca9-22 cells assessed as increase in apoptotic cells at 0.5 uM after 48 hrs by Annexin V-FITC/PI staining based flow cytometry method; format: functional, cell-based; procedure, shortened: as §3
Tubulin (Homo sapiens) [6] = target: T1, Tubulin (Homo sapiens); test: Inhibition of tubulin (unknown origin) assembly measured at 5 uM by fluorescence assay; format: protein-complex assay
[7] = Mutagenicity in Salmonella typhimurium TA100 in presence of rat liver S9 fraction at 0.3 to 60 uM by AMES test; format: toxicity, subcellular; settings: salmonella enterica subsp. enterica serovar typhimurium, s9, 60 µM; dose 0.3-60 µM
[8] = Cytotoxicity against human FLO-1 cells assessed as inhibition of cell growth measured after 72 hrs by MTT assay; format: functional, cell-based; settings: FLO-1, 72 h; procedure, shortened: as §1
[9] = Cytotoxicity against human Primary oral epithelial cells assessed as inhibition of cell growth measured after 24 hrs by neutral red uptake assay; format: toxicity, cell-based
Procedure, shortened: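 Neutral red uptake viability test. NIH3T3 fibroblasts or primary human oral epithelial cells were exposed to compound at 0.1 to 120 μM. EC50 was derived, with SD below 5%.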

[10] = Induction of Pro-apoptosis in human HL-60 cells assessed as increase in apoptotic cells at 10 uM after 48 hrs by Annexin-V/PI-staining based flow cytometry; format: functional
HeLa [11] = test: Induction of morphological changes in human HeLa cells assessed as golgi complex fragmentation at 10 uM incubated for 3 hrs by phalloidin staining based laser scanning confocal microscopic analysis; format: functional, cell-based
Procedure, shortened: (§4)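 HeLa cells in growth medium were treated at 1 or 10 μM, with BafA1 300 nM as reference, for 3 h. Cells were fixed in 4% PFA, stained with anti-GM130 for the Golgi and AF647-phalloidin for actin, and imaged by laser scanning confocal microscopy.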

[12] = Metabolic stability in human liver microsomes assessed as apparent decay constant by HPLC analysis; format: ADME, Microsome
Procedure, shortened: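 Compound incubated with human liver microsomes plus an NADPH-generating system. Log % of compound recovered (100% at 0 min) was plotted against incubation time and fitted to a monoexponential decay. Controls were boiled microsomes, or microsomes without NADPH-GS, at 37 °C for 60 min.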

[13] = Ratio of IC50 for cytotoxicity against human HeLa cells overexpressing tubulin beta3 assessed as inhibition of cell growth measured after 48 hrs to IC50 for cytotoxicity against human HeLa cells assessed as inhibition of cell growth measured after 48 hrs; format: functional
Procedure, shortened: (§5)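 MTT assay: cells exposed to increasing compound concentrations for 48 h. Lines were A2780 and its P-gp-overexpressing A2780AD counterpart, and HeLa and HeLa β3 (tubulin β3-overexpressing). IC50 is the mean ± SD of three independent experiments. R/S is the IC50 in the resistant line divided by that in the parental line.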

[14] = Ratio of IC50 for cytotoxicity against human […] assessed as inhibition of cell growth measured after 48 hrs to IC50 for cytotoxicity against human A2780 cells assessed as inhibition of cell growth measured after 48 hrs; format: functional; procedure, shortened: as §5
Tubulin (Homo sapiens) [15] = target: T1, Tubulin (Homo sapiens); test: Binding affinity to tubulin (unknown origin) using podophyllotoxin by Competition assay; format: protein-complex assay
Procedure, shortened: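 Fluorescence competition: compound and tubulin at equal concentrations (0.1, 0.5 or 1 μM each) titrated with podophyllotoxin up to 10 μM; excitation 350 nm, emission read at 450 nm on plate reader; displacement judged as fluorescence decrease.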

[16] = Mutagenicity in Salmonella typhimurium TA100 in absence of rat liver S9 fraction at 0.3 to 60 uM by AMES test; format: toxicity; settings: salmonella enterica subsp. enterica serovar typhimurium, s9, 60 µM; dose 0.3-60 µM
HeLa [17] = test: Induction of morphological changes in human HeLa cells assessed as effect on actin cytoskeleton at 10 uM incubated for 3 hrs by phalloidin staining based laser scanning confocal microscopic analysis; format: functional, cell-based; procedure, shortened: as §4
HeLa [18] = test: Induction of morphological changes in human HeLa cells assessed as golgi complex fragmentation at 1 uM incubated for 3 hrs by phalloidin staining based laser scanning confocal microscopic analysis; format: functional, cell-based; procedure, shortened: as §4

| SMILES | IC50 (OE33) | Activity (HL-60 [3]) | Activity (HL-60 [4]) | inhibition [5] | Activity (Emu-TCL1) | Activity [7] | EC50 at 24 h [9] | Activity [10] | Activity (HeLa [11]) | k el [12] | Activity [16] | also measured |
| --- | --- | --- | --- | --- | --- | --- | --- | --- | --- | --- | --- | --- |
| CN1CCN(C(=O)OC2=C(c3cccc4ncccc34)Oc3cc4ccccc4cc3-n3cccc32)CC1 | 0.4 µM | Active | Active | Active | Active | Non-Toxic | 45 µM | >=70% | Active | 0.000367 s⁻¹ | Non-Toxic | Activity (Tubulin (Homo sapiens) [1]): Active; IC50 (A2780): 0.399 µM; Activity (SCC-4): Active; IC50 (HeLa [2]): 0.331 µM; Activity (TR146): Active; Activity (Ca9-22): Active; inhibition (Tubulin (Homo sapiens) [6]): 100%; IC50 [8]: 0.4 µM; Ratio IC50 [13]: 0.71; Ratio IC50 [14]: 0.67; Activity (Tubulin (Homo sapiens) [15]): Active |
| O=C(OC1=C(c2cccc3ncccc23)Oc2cc3ccccc3cc2-n2cccc21)C1CCNCC1 | 1.93 µM | Active | Active | Active | Active | Non-Toxic | 45 µM | >=70% | Active | 0.000127 s⁻¹ | Non-Toxic | Activity (HeLa [17]): Active; Activity (HeLa [18]): Active |
